Laboratory results reported in ChEMBL document CHEMBL4321819, “Simple Structural Modifications Converting a Bona fide MDM2 PROTAC Degrader into a Molecular Glue Molecule: A Cautionary Tale in the Design of PROTAC Degraders” (J Med Chem, 2019).
Activity calls are given as the source filed them. The rule behind the calls is not given here.

Assays:
MDA-MB-468 [1] = test: Antiproliferative activity against human MDA-MB-468 cells transfected with CRBN siRNA LQ-021086-11-0002 assessed as cell growth inhibition after 4 days by WST-8 assay; format: functional, cell-based; details: MDA-MB-468, 96 h
Method in brief: (§1)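 MDA-MB-231 or MDA-MB-468 cells transfected for 2 days using Lipofectamine RNAiMAX with MDM2 siRNA, one of two CRBN siRNAs, or non-targeting control siRNA. Compound then added and growth read by WST-8 at 450 nm.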

[2] = target: T1, Eukaryotic peptide chain release factor GTP-binding subunit ERF3A (Homo sapiens, UniProt P15170); test: Induction of GSPT1 degradation in human RS4:11 cells at 0.1 uM pretreated with Nedd8 inhibitor MLN4924 followed by compound treatment after 2 hrs by Western blot analysis
[3] = target: Cellular tumor antigen p53 (Homo sapiens) (UniProt P04637); test: Activation of p53 in human RS4:11 cells assessed as increase in BAX mRNA expression at 3 nM after 1 to 2 hrs by qRT-PCR analysis; format: cell-based
Method in brief: (§2)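 RS4;11 cells (RPMI 1640, 10% FBS, 37 °C, 5% CO2) treated with 3 nM or 10 nM compound; total RNA extracted and mRNA of p53 targets MDM2, CDKN1A, PUMA and BAX quantified by qRT-PCR. Mean ± standard error from at least three independent experiments.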

MDA-MB-468 [4] = test: Antiproliferative activity against human MDA-MB-468 cells transfected with CRBN siRNA LQ-021086-10-0002 assessed as cell growth inhibition after 4 days by WST-8 assay; format: functional, cell-based; details: MDA-MB-468, 96 h; method in brief: as §1
MDA-MB-468 [5] = test: Antiproliferative activity against human MDA-MB-468 cells transfected with MDM2 siRNA assessed as cell growth inhibition after 4 days by WST-8 assay; format: functional, cell-based; details: MDA-MB-468, 96 h; method in brief: as §1
[6] = target: Cellular tumor antigen p53 (Homo sapiens) (UniProt P04637); test: Activation of p53 in human RS4:11 cells assessed as increase in CDKN1A mRNA expression at 3 nM after 1 to 2 hrs by qRT-PCR analysis; format: cell-based; method in brief: as §2
[7] = Antiproliferative activity against human RS4:11/IRMI-2 cells harboring p53 hotspot mutation Y236H/R249G assessed as cell growth inhibition after 4 days by WST-8 assay; format: functional, cell-based; details: RS4-11, 96 h
Method in brief: (§3)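 Leukemia cells seeded at 10000–20000 cells/well, breast cancer lines at 5000–10000 cells/well. Serially diluted compound added, then 4 days at 37 °C, 5% CO2. Growth read with WST-8 reagent after at least 1 h, absorbance at 450 nm. RS4;11, MOLM-13 and breast lines were grown in RPMI 1640; MV-4-11 and HL-60 in IMDM; all with 10% FBS. Mean ± SE, at least three independent experiments.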

[8] = target: T2, Protein cereblon/Eukaryotic peptide chain release factor GTP-binding subunit ERF3A/DNA damage-binding protein 1/Cullin-4A (Homo sapiens) (UniProt Q96SW2+Q16531+Q13619+P15170); test: Protac activity at GSPT1/CUL4/DDB1/CRBN in human RS4:11 cells expressing wild type p53 assessed as decrease in GSPT1 protein level by measuring fold change of protein level before and after treatment at 0.1 uM measured after 3 hrs relative to control
[9] = target: T1, Eukaryotic peptide chain release factor GTP-binding subunit ERF3A; test: Induction of GSPT1 degradation in human MDA-MB-468 cells transfected with CRBN siRNA LQ-021086-10-0002 assessed as decrease in GSPT1 protein level at 0.1 uM after 2 to 24 hrs by Western blot analysis; format: cell-based
Method in brief: (§4)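 MDA-MB-231 or MDA-MB-468 cells transfected 2 days with CRBN siRNA (Lipofectamine RNAiMAX; non-targeting siRNA as control), then exposed to 0.1 μM for 2 h or 24 h. Cell culture was RPMI 1640 with 10% FBS at 37 °C, 5% CO2. GSPT1 and cereblon protein were probed by Western blot.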

MDA-MB-468 [10] = test: Antiproliferative activity against human MDA-MB-468 cells harboring mutant p53 assessed as cell growth inhibition after 4 days by WST-8 assay; format: functional, cell-based; details: MDA-MB-468, 96 h; method in brief: as §3
[11] = target: T1, Eukaryotic peptide chain release factor GTP-binding subunit ERF3A; test: Induction of GSPT1 degradation in human MDA-MB-468 cells transfected with CRBN siRNA LQ-021086-11-0002 assessed as decrease in GSPT1 protein level at 0.1 uM after 2 to 24 hrs by Western blot analysis; format: cell-based; method in brief: as §4
[12] = Antiproliferative activity against human RS4:11/IRMI-2 cells harboring p53 hotspot mutation Y236H/R249G assessed as MDM2-independent cell growth inhibition after 4 days by WST-8 assay; format: functional, cell-based; details: RS4-11, 96 h; method in brief: as §3
[13] = target: Cellular tumor antigen p53 (Homo sapiens) (UniProt P04637); test: Activation of p53 in human RS4:11 cells assessed as increase in PUMA mRNA expression at 3 nM after 1 to 2 hrs by qRT-PCR analysis; format: cell-based; method in brief: as §2
MDA-MB-231 = test: Antiproliferative activity against human MDA-MB-231 cells assessed as cell growth inhibition after 4 days in presence of control siRNA for 2 days followed by compound treatment by WST-8 assay; format: functional, cell-based; method in brief: as §1
[14] = target: T1, Eukaryotic peptide chain release factor GTP-binding subunit ERF3A; test: Induction of GSPT1 degradation in human MDA-MB-231 cells transfected with CRBN siRNA LQ-021086-10-0002 assessed as decrease in GSPT1 protein level at 0.1 uM after 2 to 24 hrs by Western blot analysis; format: cell-based
Method in brief: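 MDA-MB-231 cells transfected with CRBN or non-targeting siRNA, then exposed to 0.1 μM compound for 2 h or 24 h. Lysed in ice-cold lysis buffer with protease inhibitor; GSPT1 and cereblon probed by Western blot.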

[15] = Antiproliferative activity against human RS4:11/IRMI-2 cells harboring p53 hotspot mutation Y236H/R249G assessed as cell growth inhibition without interaction with cereblon after 4 days by WST-8 assay; format: functional, cell-based; details: RS4-11, 96 h; method in brief: as §3
[16] = target: Protein cereblon/Eukaryotic peptide chain release factor GTP-binding subunit ERF3A (Homo sapiens) (UniProt Q96SW2+P15170); test: Inhibition of cereblon binding with GSPT1 in human MDA-MB-231 cells assessed as decrease in GSPT1 degradation at 0.1 uM after 2 hrs in presence of 30 uM lenalidomide by Western blot analysis; format: cell-based
Method in brief: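 MDA-MB-231 or MDA-MB-468 cells were treated 2 h with or without 30 μM lenalidomide to block cereblon binding. GSPT1 protein level was then assessed by Western blotting.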

[17] = target: T2, Protein cereblon/Eukaryotic peptide chain release factor GTP-binding subunit ERF3A/DNA damage-binding protein 1/Cullin-4A (Homo sapiens); test: Protac activity at GSPT1/CUL4/DDB1/CRBN in human RS4:11 cells expressing wild type p53 assessed as decrease in GSPT1 protein level measured upto 24 hrs by Western blot analysis; format: cell-based
Method in brief: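 RS4;11 (wild-type p53) or RS4;11/IRMI-2 (MDM2 inhibitor-resistant derivative, mutant p53) cells kept in RPMI 1640 with 10% FBS at 37 °C, 5% CO₂. 2×10^6 cells/well treated at the indicated concentrations and times, then lysed in ice-cold lysis buffer with protease inhibitor. GSPT1 detected by Western blot with a specific antibody.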

T1 sequence (P15170 whole entry): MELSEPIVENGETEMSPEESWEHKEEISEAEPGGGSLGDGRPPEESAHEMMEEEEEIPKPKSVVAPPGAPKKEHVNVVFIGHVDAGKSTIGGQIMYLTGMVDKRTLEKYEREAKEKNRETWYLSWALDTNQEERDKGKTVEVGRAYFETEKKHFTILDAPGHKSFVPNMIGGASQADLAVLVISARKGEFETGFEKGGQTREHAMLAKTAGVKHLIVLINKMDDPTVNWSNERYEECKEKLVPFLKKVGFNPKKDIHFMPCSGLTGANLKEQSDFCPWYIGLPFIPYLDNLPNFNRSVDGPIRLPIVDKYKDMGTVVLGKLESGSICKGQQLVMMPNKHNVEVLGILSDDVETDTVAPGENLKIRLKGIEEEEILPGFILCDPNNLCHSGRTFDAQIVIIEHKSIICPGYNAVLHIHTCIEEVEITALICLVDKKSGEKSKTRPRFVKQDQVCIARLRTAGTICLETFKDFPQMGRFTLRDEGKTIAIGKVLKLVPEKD
Sequence of Cellular tumor antigen p53 (Homo sapiens) (P04637 whole entry, looked up): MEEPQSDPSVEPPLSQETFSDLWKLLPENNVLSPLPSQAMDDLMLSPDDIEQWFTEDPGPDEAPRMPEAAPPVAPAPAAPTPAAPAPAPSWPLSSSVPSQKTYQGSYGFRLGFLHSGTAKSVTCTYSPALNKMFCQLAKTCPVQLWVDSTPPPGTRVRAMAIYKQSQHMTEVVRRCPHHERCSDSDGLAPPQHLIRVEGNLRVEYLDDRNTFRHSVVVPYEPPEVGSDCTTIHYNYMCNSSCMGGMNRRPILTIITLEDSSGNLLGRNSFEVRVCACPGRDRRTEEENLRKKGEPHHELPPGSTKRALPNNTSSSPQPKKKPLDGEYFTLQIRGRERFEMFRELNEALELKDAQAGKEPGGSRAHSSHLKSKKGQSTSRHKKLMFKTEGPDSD
T2 sequence (P15170 whole entry, looked up): as the sequence (P15170 whole entry) above
T2 sequence (Q13619 whole entry, looked up): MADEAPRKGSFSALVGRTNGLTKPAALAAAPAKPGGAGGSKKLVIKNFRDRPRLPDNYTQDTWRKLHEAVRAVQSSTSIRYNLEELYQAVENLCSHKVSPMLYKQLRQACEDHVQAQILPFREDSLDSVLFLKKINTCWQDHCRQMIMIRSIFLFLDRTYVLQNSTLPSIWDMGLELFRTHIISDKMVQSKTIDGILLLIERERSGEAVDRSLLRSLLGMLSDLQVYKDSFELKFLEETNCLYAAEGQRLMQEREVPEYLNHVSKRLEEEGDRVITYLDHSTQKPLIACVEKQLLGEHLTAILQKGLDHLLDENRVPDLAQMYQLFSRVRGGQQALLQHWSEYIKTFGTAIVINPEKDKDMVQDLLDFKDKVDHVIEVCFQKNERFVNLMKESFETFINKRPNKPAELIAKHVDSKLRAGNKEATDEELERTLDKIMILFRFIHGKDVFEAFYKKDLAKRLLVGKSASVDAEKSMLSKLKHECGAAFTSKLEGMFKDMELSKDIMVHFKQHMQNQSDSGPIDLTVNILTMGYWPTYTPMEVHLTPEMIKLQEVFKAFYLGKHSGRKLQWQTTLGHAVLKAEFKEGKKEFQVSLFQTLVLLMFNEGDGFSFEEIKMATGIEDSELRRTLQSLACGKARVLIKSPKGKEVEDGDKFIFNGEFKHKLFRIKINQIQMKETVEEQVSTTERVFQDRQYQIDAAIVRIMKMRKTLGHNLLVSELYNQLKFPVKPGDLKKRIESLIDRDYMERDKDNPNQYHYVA
T2 sequence (Q16531 whole entry, looked up): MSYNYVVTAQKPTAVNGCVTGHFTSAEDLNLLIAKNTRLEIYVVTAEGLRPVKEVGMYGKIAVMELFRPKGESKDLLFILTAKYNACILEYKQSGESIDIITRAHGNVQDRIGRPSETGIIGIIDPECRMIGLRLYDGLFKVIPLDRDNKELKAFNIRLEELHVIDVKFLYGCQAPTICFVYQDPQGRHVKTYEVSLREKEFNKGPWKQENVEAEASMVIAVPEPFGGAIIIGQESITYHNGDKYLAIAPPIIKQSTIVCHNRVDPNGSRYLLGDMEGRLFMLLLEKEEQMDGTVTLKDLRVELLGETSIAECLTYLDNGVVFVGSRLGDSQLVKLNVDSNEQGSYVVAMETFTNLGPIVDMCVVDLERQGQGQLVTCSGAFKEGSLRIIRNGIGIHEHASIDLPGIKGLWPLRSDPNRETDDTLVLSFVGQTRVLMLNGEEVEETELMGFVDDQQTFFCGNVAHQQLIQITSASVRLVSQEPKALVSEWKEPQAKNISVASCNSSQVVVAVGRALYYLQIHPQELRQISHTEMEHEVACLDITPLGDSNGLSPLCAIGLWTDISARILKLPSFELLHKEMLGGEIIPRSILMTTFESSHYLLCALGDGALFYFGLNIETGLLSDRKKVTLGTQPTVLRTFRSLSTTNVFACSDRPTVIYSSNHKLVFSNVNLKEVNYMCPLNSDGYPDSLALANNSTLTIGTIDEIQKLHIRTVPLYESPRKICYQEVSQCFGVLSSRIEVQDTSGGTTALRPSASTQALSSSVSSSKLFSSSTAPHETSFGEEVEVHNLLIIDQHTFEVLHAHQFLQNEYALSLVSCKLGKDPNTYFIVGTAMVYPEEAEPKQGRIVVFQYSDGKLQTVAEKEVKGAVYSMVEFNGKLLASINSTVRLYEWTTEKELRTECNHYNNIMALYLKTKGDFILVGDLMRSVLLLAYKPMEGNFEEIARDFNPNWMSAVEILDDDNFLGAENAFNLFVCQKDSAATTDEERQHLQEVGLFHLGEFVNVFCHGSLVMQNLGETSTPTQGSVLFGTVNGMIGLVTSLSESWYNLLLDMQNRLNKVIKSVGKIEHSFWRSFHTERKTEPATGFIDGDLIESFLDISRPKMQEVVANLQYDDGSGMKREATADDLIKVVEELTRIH
T2 sequence (Q96SW2 whole entry, looked up): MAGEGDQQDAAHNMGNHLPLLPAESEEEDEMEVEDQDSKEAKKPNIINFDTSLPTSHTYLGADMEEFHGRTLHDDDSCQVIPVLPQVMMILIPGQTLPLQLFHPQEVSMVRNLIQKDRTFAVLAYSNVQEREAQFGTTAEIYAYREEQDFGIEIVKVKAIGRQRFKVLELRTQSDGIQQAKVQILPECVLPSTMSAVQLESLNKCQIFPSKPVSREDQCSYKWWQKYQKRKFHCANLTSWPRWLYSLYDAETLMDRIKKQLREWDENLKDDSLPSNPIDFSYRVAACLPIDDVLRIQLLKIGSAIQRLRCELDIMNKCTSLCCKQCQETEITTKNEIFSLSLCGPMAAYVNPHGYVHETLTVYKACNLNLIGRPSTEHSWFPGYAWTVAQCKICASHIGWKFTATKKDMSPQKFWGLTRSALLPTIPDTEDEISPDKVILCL
Sequence of Protein cereblon/Eukaryotic peptide chain release factor GTP-binding subunit ERF3A (Homo sapiens) (P15170 whole entry, looked up): as the sequence (P15170 whole entry) above
Sequence of Protein cereblon/Eukaryotic peptide chain release factor GTP-binding subunit ERF3A (Homo sapiens) (Q96SW2 whole entry, looked up): as the sequence (Q96SW2 whole entry, looked up) above

O=C1CCC(N2Cc3c(CCCCCNC(=O)[C@@H]4NC5(CCCCC5)[C@@]5(C(=O)Nc6cc(Cl)ccc65)[C@H]4c4cccc(Cl)c4F)cccc3C2=O)C(=O)N1 (stereo partly drawn)
IC50 (MDA-MB-468 [1]): > 1000 nM | Activity [2]: inactive | Activity [3]: inactive | IC50 (MDA-MB-468 [4]): > 1000 nM | IC50 (MDA-MB-468 [5]): 19.8 nM | Activity [6]: inactive | IC50 [7]: 3.4 nM | fold change [8]: 5.3 | Activity [9]: inactive | IC50 (MDA-MB-468 [10]): 26.4 nM | Activity [11]: inactive | IC50 [12]: 2.6 nM | Activity [13]: inactive | IC50 (MDA-MB-231): 28.9 nM | Activity [14]: inactive | IC50 [15]: 2.6 nM | inhibition [16]: Active | Activity [17]: Dose-dependent effect
